Measurements collected from several papers.
Protocols differ between the studies behind these lines.

C=CS(=O)(=O)c1ccc(Nc2nc(OCC3CCCCC3)c3nc[nH]c3n2)cc1 — Cmax (male BALB/c mouse; plasma; intraperitoneal; 20 mg/kg; single dose): 0.19 µg/mL
O=C(COc1ccc(N2C(=O)[C@@H]3[C@@H]4C=C[C@@H]([C@H]5C[C@@H]45)[C@@H]3C2=O)cc1)c1cc(Cl)cc(Cl)c1 — Cmax (mouse; brain; oral; 20 mg/kg): 5 µM
Cc1c(C(=O)O)ccc2c3n(nc12)[C@@H]1[C@H](C3)N(CC2CC2)[C@@]2(C(=O)Nc3cc(Cl)ccc32)[C@H]1c1cccc(Cl)c1F — Cmax (female mouse; plasma; oral; 5 mg/kg): 7.4 µM
Nc1ncn([C@H]2C[C@H](O)[C@@H](CO)O2)c(=O)n1 — Cmax (female C57BL/6 mouse; plasma; oral; 0.4 mg/kg): 0.118 µg/mL
CC(=O)O[C@@]12CO[C@@H]1C[C@H](O)[C@@]1(C)C(=O)[C@H](O)C3=C(C)[C@@H](OC(=O)[C@H](O)[C@@H](NC(=O)OC(C)(C)C)c4ccccc4)C[C@@](O)([C@@H](OC(=O)c4ccccc4)[C@H]21)C3(C)C — Cmax (male Kunming mouse; plasma; oral; 20 mg/kg): 0.0041 µg/mL
CCN1CCN(Cc2ccc(NC(=O)c3ccc(C)c(NC(=O)c4cncc(-c5cccs5)c4)c3)cc2C(F)(F)F)CC1 — Cmax (mouse; plasma; intraperitoneal; 10 mg/kg; single dose): 0.488 µg/mL
O=C(ONc1nc2nonc2nc1Nc1ccccc1F)c1ccc(OC(F)(F)F)cc1 — Cmax (male C57BL/6 mouse; plasma; oral; 10 mg/kg): 0.0019 µM
O=C1CCN2C(=O)c3ccccc3C2C(=O)Nc2ccccc21 (centres unmarked) — Cmax (male Swiss mouse; plasma; oral; 100 mg/kg): 0.617 µM
